CAL PDZ FP-1: CAL PDZ (human) peptide binding inhibition; inhibition, % at 24.9 µM; AID 602252; 0.92% of 300,000 active; Q9HD26; purified CAL PDZ, TMR-peptide fluorescence polarization, 1 h;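 active = mean inhibition of at least 30% with at least half of replicates also reaching 30%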
CAL PDZ FP-2: human CAL PDZ-peptide interaction inhibition; Q9HD26; purified CAL PDZ, TMR-peptide fluorescence polarization, 1 h; inhibition, % at 20 µM; 0.02% of 330,000 active; AID 504414;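 active = highest replicate inhibition of at least 40%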
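material = purified tagged CAL PDZ domain construct (CerCALP) | compound dosing = 20 µM, one dose | times = 1 h at RT | measured by = fluorescence polarization from S- and P-plane intensities, G-factor corrected | read-out = inhibition from polarization loss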
Keap1-Nrf2 PPI: Keap1-Nrf2 (human) interaction inhibition | Q14145 | Keap1 Kelch-Nrf2 peptide fluorescence polarization, 1536-well | inhibition, % at 9.4 µM | 0.15% of 340,000 active; in the data active = inhibition above about 12%;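 also: human Keap1 Kelch domain with fluorescein labeled Nrf2 9mer peptide probe; higher means more block of Keap1 binding to Nrf2 peptide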
Target sequence (Q14145 whole entry, looked up, the tested form may be a part): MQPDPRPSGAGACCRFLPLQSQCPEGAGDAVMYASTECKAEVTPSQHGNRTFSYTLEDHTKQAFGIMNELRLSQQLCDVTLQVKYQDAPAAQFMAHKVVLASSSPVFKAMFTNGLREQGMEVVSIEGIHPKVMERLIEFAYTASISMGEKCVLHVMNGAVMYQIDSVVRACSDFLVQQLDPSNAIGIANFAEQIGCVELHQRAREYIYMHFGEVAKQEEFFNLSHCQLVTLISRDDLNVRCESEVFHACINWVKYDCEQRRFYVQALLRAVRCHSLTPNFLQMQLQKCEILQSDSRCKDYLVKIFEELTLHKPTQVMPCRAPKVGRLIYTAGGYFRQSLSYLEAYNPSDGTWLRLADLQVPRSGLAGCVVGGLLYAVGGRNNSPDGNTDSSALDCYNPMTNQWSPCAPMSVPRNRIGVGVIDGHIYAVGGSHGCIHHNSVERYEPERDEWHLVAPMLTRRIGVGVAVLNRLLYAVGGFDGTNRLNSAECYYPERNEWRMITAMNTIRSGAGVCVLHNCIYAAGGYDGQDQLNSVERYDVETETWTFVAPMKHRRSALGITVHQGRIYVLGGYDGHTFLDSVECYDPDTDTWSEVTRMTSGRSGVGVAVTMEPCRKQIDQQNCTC
LANA DNA inh: inhibitors of KSHV LANA C-terminal domain DNA binding | 0.078% of 340,000 active | MBP-C-LANA/FAM-LBS DNA binding, fluorescence polarization | inhibition, % at 9 µM | AID 504423;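 active = highest replicate inhibition at or above 60% at 9 µM, even if other replicates fall short; inactive = all replicates below 60% inhibition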
RTF Ca sens inh: cardiac RTF calcium desensitization; inhibition, % at 7.15 µM; IANBD-labeled cardiac RTF, Ca2+ fluorescence; P19429+P45379; 0.12% of 340,000 active; AID 493244;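 active = inhibition above the mean inhibition of all tested compounds plus 3 SD, cut at about 17% in these data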;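 also: assay run at fixed EC70 calcium of 1.6 mM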
cardiac RTF act: cardiac RTF calcium sensitization. P19429+P45379. IANBD-labeled TnC RTF fluorescence at EC20 calcium; 0% EC20 calcium, 100% full calcium. activation, % at 7.2 µM. 0.24% of 340,000 active;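 active = activation above the mean over all tested compounds plus 3 SD, cut at about 30% in these data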;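 also: rise in fluorescence read as greater calcium sensitivity of cardiac thin filaments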
Hits are given with their value; . = inactive; / = no result given. An excerpt weighted towards active compounds, which were near 1.3% of everything screened.

SMILES	CAL PDZ FP-1	CAL PDZ FP-2	Keap1-Nrf2 PPI	LANA DNA inh	RTF Ca sens inh	cardiac RTF act
Cc1cc(NC(=O)CCC(=O)N(CC(C)C)C(C(=O)NC(C)(C)C)c2ccccc2Cl)no1 (centres undefined)	.	.	.	.	.	.
CC(C)C(=O)N1CCN(c2ccccc2NC(=O)c2cccc3ccccc23)CC1	47	.	.	.	.	.
CCOC(=O)CCNC(=O)N1CCCC(Cc2ccccc2)(C(=O)OCC)C1 (centres undefined)	.	.	.	.	.	.
O=C(Cc1ccccc1)NCC(=O)N1CCN(Cc2cccc(Cl)c2)CC1	.	.	.	.	.	.
CCOc1ccc2nc3cc(NCc4ccc(OC)cc4)ccc3c(N)c2c1	.	.	.	.	.	76
COc1ccc(NC(=O)n2ncc3c(C)cccc32)cc1	62.0	/	.	.	.	.
Cc1ccnc2nc(C(=O)OCCOc3ccc(Cl)cc3)nn12	.	.	.	.	.	.
CCN(CC(=O)Nc1ccc(NC(C)=O)cc1)C(=O)c1ccc(NC2CC2)c([N+](=O)[O-])c1	.	.	.	.	.	.
CN(/N=C/c1ccccc1Cl)c1ncc(Cl)cc1C(F)(F)F	44	.	.	.	.	.
Cc1cc(C)n2c(SCC(=O)N(CC(C)C)c3c(N)n(CC(C)C)c(=O)[nH]c3=O)nnc2n1	70	.	.	.	.	.
COc1ccc(CCC(=O)NNC(=O)Nc2ccc(C(C)=O)cc2)cc1	.	.	.	.	.	.
CSc1ccccc1NC(=O)CN(C)C(C)C(=O)Nc1ccc(C#N)cc1 (centres undefined)	.	.	.	.	.	.
O=C(CSCc1ccc(Cl)cc1)NN=C1CCCC1	72	.	.	.	.	.
CCCCN(C(=O)c1cc(Cl)nc2ccccc12)c1c(N)n(Cc2ccccc2)c(=O)[nH]c1=O	.	.	.	.	.	.
CC(C)(C)N(C(=O)Cn1nnc(-c2ccc(F)cc2)n1)C(C(=O)NC1CCCC1)c1ccncc1 (centres undefined)	36	.	.	.	.	.
CN(CC(=O)Nc1cc(Cl)ccc1Cl)C1CCS(=O)(=O)C1 (centres undefined)	.	.	.	.	.	.
CC(Oc1ccc2ccc(=O)oc2c1)C(=O)NCCCn1ccnc1 (centres undefined)	.	.	.	.	.	.
COc1cc2c(c(OC)c1OC)-c1ccc(SC)c(=O)cc1C(NC(=O)C(F)(F)F)CC2 (centres undefined)	.	.	.	.	.	.
C=C(C)CCOC(=O)C(CC(=O)O)NCc1ccco1 (centres undefined)	49	.	.	.	.	.
O=c1[nH]c2ccc(N=Cc3c(O)ccc4cc(Br)ccc34)cc2[nH]1	/	.	.	.	.	30
COC(=O)c1ccc(NC(=O)CN2C(=O)NC3(CCC(C)CC3)C2=O)cc1 (centres undefined)	56	.	.	.	.	.
O=C(c1cccs1)N1CCCC(c2nc3c(nnn3Cc3ccccc3Cl)c(=O)[nH]2)C1 (centres undefined)	.	.	.	.	.	.
CN1C(=O)CCC1(O)c1ccccc1 (centres undefined)	.	.	.	.	.	.
CCN(CC)S(=O)(=O)c1ccc(C(=O)NCC2(N3CCOCC3)CCCCC2)cc1	.	.	.	.	.	.
O=C(CN1CCc2ccccc21)NN1CC(=O)N(c2ccc(Cl)cc2)CC1=O	.	.	.	.	.	.
SMILES	CAL PDZ FP-1	CAL PDZ FP-2	Keap1-Nrf2 PPI	LANA DNA inh	RTF Ca sens inh	cardiac RTF act
CC(=O)Nc1sc(/C(C#N)=C\c2cccc(Cl)c2)nc1-c1ccc(C)cc1	.	.	.	.	.	43
O=C1CN(O)C=C2N=c3ccccc3=C2N1c1ccc([N+](=O)[O-])cc1	77	.	.	.	.	.
CCN(C(=O)c1ccc(NC(=O)c2ccco2)cc1)c1ccccc1	56.7	.	.	.	.	.
N#CC1=C(N)OC2=C(CC/C2=C\c2ccccc2Cl)C1c1ccccc1Cl (centres undefined)	.	.	.	.	.	37.7
O=C(O)c1ccc(-c2ccc(OS(=O)(=O)c3ccccc3F)cc2)cc1	44.8	.	.	.	.	.
CCN(CC)C(=O)COc1ccc(N(C)S(=O)(=O)c2ccc(NC(C)=O)cc2)cc1	71.3	.	.	.	.	.
Oc1ccc(C=NNC(=S)Nc2ccc(F)cc2)c(O)c1	32	.	.	.	.	.
O=[N+]([O-])c1ccc(Cl)c(S(=O)(=O)Nc2cccc(S(=O)(=O)NC3=NCCC3)c2)c1	.	.	.	.	.	.
